Data on 25 molecules can be found in ChEMBL document CHEMBL4732210, “Discovery of new phenyl sulfonyl-pyrimidine carboxylate derivatives as the potential multi-target drugs with effective anti-Alzheimer's action: Design, synthesis, crystal structure and in-vitro biological evaluation” (Eur J Med Chem, 2021).

In data set [1] the target is T1, Acetylcholinesterase (Homo sapiens, UniProt P22303). The data set can be described thus: Inhibition of AChE in human erythrocytes using acetylthiocholineiodide as substrate pre-incubated for 10 mins followed by substrate addition and measured for 6 mins by DTNB reagent based Ellman's method. The format is cell-based, Erythrocyte. (Ellman's reagent forms a yellow product with free thiols.)
T1 sequence (P22303 whole entry): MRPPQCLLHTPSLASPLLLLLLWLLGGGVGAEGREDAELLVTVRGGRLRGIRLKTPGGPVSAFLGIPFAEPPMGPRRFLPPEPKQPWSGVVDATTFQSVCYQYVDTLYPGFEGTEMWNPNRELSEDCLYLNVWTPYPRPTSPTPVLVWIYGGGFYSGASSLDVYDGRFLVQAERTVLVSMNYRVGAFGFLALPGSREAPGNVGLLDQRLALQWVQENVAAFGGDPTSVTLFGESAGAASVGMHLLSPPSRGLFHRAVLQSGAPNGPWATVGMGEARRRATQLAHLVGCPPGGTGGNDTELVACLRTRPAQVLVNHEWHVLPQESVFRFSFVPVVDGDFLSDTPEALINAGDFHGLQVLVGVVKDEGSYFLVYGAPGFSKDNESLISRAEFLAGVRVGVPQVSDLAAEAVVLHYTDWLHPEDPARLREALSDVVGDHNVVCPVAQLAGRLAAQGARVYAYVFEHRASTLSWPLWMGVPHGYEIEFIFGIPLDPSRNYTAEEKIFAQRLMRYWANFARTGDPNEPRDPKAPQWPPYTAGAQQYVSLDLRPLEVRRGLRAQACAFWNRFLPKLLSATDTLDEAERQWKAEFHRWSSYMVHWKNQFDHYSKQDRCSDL

Data set [2] has as its target T2, Cholinesterase (Homo sapiens, UniProt P06276). Put plainly: Inhibition of BuChE in human serum using butyrylthiocholineiodide as substrate pre-incubated for 10 mins followed by substrate addition and measured for 6 mins by DTNB reagent based Ellman's method. Type of data set: cell-free. Summed up:
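AChE from human erythrocytes at 0.25 U/ml in 20 mM HEPES pH 8 with 0.1% Triton X-100, or BuChE from human serum at 0.25 U/ml in 0.1% gelatine. Substrate ATCI or BTCI at […], DTNB […], in 0.1 M PBS pH 7.4. Enzyme and inhibitor (DMSO stock, five concentrations) preincubated 10 min, then substrate added; rate followed 6 min at 37 °C. Non-enzymatic blank subtracted. Triplicates; IC50 from log concentration–percent inhibition curves.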

In data set [3] the target is T1, Acetylcholinesterase. Put plainly: Inhibition of AChE (unknown origin) by DTNB reagent based Ellman's method. Summed up: (§1)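 Ellman assay with DTNB read at 412 nm. AChE from human erythrocytes at 0.25 U/ml in 20 mM HEPES pH 8 with 0.1% Triton X-100, or BuChE from human serum at 0.25 U/ml in 0.1% gelatine. Substrate ATCI or BTCI at […], DTNB […], in 0.1 M PBS pH 7.4. Enzyme and inhibitor (DMSO stock, five concentrations) preincubated 10 min, then substrate added; rate followed 6 min at 37 °C. Non-enzymatic blank subtracted. Triplicates; IC50 from log concentration–percent inhibition curves.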

For data set [4], the target named is T2, Cholinesterase. Put plainly: Inhibition of BuChE (unknown origin) by DTNB reagent based Ellman's method. Summed up:
as §1

Data set [5] addresses T1, Acetylcholinesterase. The data set can be described thus: Non-competitive inhibition of AChE in human erythrocytes measured at 2 mins interval for 10 mins by Dixon plot analysis. The format is cell-based, Erythrocyte. An outline of the steps:
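Human AChE kinetics in the Ellman DTNB assay. Inhibitor at 25, 50 and 100 nM, each with six ATCI concentrations, against an inhibitor-free series. Activity read every 2 min over 10 min. Km and Vmax from Michaelis–Menten non-linear regression; mechanism from Lineweaver–Burk plots; Ki from Dixon plot over four inhibitor concentrations and from slope/intercept replots. Triplicate.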

The nature of data set [6]: Neuroprotective activity in human MC65 cells cultured in TC-deficient medium assessed as inhibition of TC-deficiency induced oxidative stress by measuring increase in cell viability at 60 to 80 uM measured after 12 hrs by MTT assay relative to cells cultured in tetracycline containing medium. The format is functional. Conditions: dose 60-80 µM. An outline of the steps:
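MC65 cells grown in MEM, PBS-washed and resuspended in MEM, then seeded at 5×10⁴ cells/well with or without TC. Compounds (80–1 μM) added to TC-free wells and incubated 12 h at 37 °C. MTT (5 mg/ml) added for a further 4 h; formazan dissolved in DMSO:H₂O 1:1 and read at 570 nm. Viability expressed as % of +TC control. Triplicate wells, three runs.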
A general note: Formazan colour is commonly taken as a measure of viable cells.

Data set [7] can be described thus: Permeability of the compound measured after 16 hrs by PAMPA-BBB assay. (PAMPA measures passive passage across an artificial lipid membrane.)

T2 sequence (P06276 whole entry): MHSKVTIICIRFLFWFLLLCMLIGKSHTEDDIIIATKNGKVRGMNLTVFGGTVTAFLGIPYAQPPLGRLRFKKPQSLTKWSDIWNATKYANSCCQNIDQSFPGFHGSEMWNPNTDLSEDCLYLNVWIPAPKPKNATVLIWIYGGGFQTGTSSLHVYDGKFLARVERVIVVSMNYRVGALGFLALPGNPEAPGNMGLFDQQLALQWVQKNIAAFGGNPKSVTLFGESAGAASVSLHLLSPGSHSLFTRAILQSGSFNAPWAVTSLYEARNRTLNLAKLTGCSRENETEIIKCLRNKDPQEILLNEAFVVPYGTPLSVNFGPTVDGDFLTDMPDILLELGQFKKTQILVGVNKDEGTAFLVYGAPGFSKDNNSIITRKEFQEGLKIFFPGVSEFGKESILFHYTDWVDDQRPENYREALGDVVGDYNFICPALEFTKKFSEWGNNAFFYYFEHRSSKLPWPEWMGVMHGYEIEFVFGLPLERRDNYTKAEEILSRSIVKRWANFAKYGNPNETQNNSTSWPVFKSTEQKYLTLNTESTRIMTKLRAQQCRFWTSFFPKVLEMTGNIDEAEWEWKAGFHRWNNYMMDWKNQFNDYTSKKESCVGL

What is called IC50 is the midpoint of a concentration-inhibition curve. The low end stands for inhibition by little substance, the high end for a need for much substance. On to `CCOC(=O)c1c(C)nc(N2CCN(S(=O)(=O)c3ccc(NC(C)=O)cc3)CC2)nc1-c1ccc(OC)c(OC)c1`, for which the IC50 against Acetylcholinesterase [1] came out at 88.8 nM; against Cholinesterase [2] it was 167 nM.

`CCOC(=O)c1c(C)nc(N2CCN(S(=O)(=O)c3ccc(N)cc3)CC2)nc1-c1ccc(OC)cc1`: the IC50 at Acetylcholinesterase [1] came out at 71.9 nM; against Cholinesterase [2] it was 192 nM.

Take `CCOC(=O)c1c(C)nc(N2CCN(S(=O)(=O)c3ccc(N)c(F)c3)CC2)nc1-c1ccc(OC)cc1`: the IC50 on Acetylcholinesterase [1] is 101 nM; at Cholinesterase [2], 157 nM.

Turning to `CCOC(=O)c1c(C)nc(N2CCN(S(=O)(=O)c3ccc(NC(C)=O)c(OC)c3)CC2)nc1-c1ccc(OC)c(OC)c1`, the IC50 on Acetylcholinesterase [1] was 79.2 nM; against Cholinesterase [2] it was > 200 nM.

On to `CCOC(=O)c1c(C)nc(N2CCN(S(=O)(=O)c3ccc(NC(C)=O)c(Cl)c3)CC2)nc1-c1ccccc1`, for which the 50% inhibitory concentration (IC50) against Acetylcholinesterase [1] stood at 144 nM; against Cholinesterase [2], 156 nM.

With `CCOC(=O)c1c(C)nc(N2CCN(S(=O)(=O)c3ccc(NC(C)=O)cc3)CC2)nc1-c1ccc(OC)cc1`, the values for the IC50 on Acetylcholinesterase [1] and on Cholinesterase [2] were 132 nM and > 200 nM, respectively.

Take `CCOC(=O)c1c(C)nc(N2CCN(S(=O)(=O)c3ccc(N)c(OC)c3)CC2)nc1-c1ccccc1`: the values for the IC50 against Acetylcholinesterase [1] and against Cholinesterase [2] were 84.6 nM and 184 nM, respectively.

Turning to `CCOC(=O)c1c(C)nc(N2CCN(S(=O)(=O)c3ccc(N)c(F)c3)CC2)nc1-c1ccccc1`, the concentration for half-maximal inhibition (IC50) on Acetylcholinesterase [1] and against Cholinesterase [2] was > 200 nM each time.

`CCOC(=O)c1c(C)nc(N2CCN(S(=O)(=O)c3ccc(N)c(OC)c3)CC2)nc1-c1ccc(OC)c(OC)c1`: the half-inhibitory concentration (IC50) was 85.6 nM at Acetylcholinesterase [1] and > 200 nM against Cholinesterase [2].

`CCOC(=O)c1c(C)nc(N2CCN(S(=O)(=O)c3ccc(N)c(Cl)c3)CC2)nc1-c1ccccc1`: the values for the half-maximal inhibitory concentration (IC50) on Acetylcholinesterase [1] and on Cholinesterase [2] were 79.1 nM and 137 nM, respectively.

For the molecule `CCOC(=O)c1c(C)nc(N2CCN(S(=O)(=O)c3ccc(NC(C)=O)c(OC)c3)CC2)nc1-c1ccc(OC)cc1`, the IC50 against Acetylcholinesterase [1] was 79.3 nM; at Cholinesterase [2], 194 nM.

With `CCOC(=O)c1c(C)nc(N2CCN(S(=O)(=O)c3ccc(NC(C)=O)c(F)c3)CC2)nc1-c1ccc(OC)c(OC)c1`, the 50% inhibitory concentration (IC50) against Acetylcholinesterase [1] amounted to 76.5 nM; at Cholinesterase [2], 186 nM.

On to `CCOC(=O)c1c(C)nc(N2CCN(S(=O)(=O)c3ccc(N)cc3)CC2)nc1-c1ccc(OC)c(OC)c1`, for which the IC50 against Acetylcholinesterase [1] was 68 nM; against Cholinesterase [2], > 200 nM.

On to `CCOC(=O)c1c(C)nc(N2CCN(S(=O)(=O)c3ccc(NC(C)=O)c(F)c3)CC2)nc1-c1ccccc1`, for which the half-inhibitory concentration (IC50) was determined as 97.4 nM against Acetylcholinesterase [1] and 194 nM against Cholinesterase [2].

With `CCc1ccc(NC(=O)COc2c(Cl)cc(Cl)cc2S(=O)(=O)N2CCN(C(=O)c3ccco3)CC2)cc1`, the values for the IC50 on Acetylcholinesterase [3] and against Cholinesterase [4] were 5540 nM and 9150 nM, respectively.

`CCOC(=O)c1c(C)nc(N2CCN(S(=O)(=O)c3ccc(N)c(OC)c3)CC2)nc1-c1ccc(OC)cc1`: the figures for the IC50 at Acetylcholinesterase [1] and on Cholinesterase [2] were 68.5 nM and 187 nM, respectively.

Turning to `CCOC(=O)c1c(C)nc(N2CCN(S(=O)(=O)c3ccc(N)cc3)CC2)nc1-c1ccccc1`, the 50% inhibitory concentration (IC50) against Acetylcholinesterase [1] and on Cholinesterase [2] was > 200 nM throughout.

The Ki is a measure of affinity in units of concentration, obtained from inhibition or displacement. As a reminder, the Papp is a coefficient for how fast a substance crosses the barrier. Take `CCOC(=O)c1c(C)nc(N2CCN(S(=O)(=O)c3ccc(NC(C)=O)c(Cl)c3)CC2)nc1-c1ccc(OC)c(OC)c1`: the half-maximal inhibitory concentration (IC50) against Acetylcholinesterase [1] amounted to 47.3 nM; against Cholinesterase [2], 159 nM. Also, the Ki on Acetylcholinesterase [5] amounted to 8 nM. In data set [6], the Activity came to 99.41%. Besides, the Papp at 16 h in data set [7] is 24.3 ×10⁻⁶ cm/s.

For the molecule `CCOC(=O)c1c(C)nc(N2CCN(S(=O)(=O)c3ccc(NC(C)=O)c(F)c3)CC2)nc1-c1ccc(OC)cc1`, the 50% inhibitory concentration (IC50) against Acetylcholinesterase [1] was determined as 91.9 nM; at Cholinesterase [2], 168 nM.

Consider `CCOC(=O)c1c(C)nc(N2CCN(S(=O)(=O)c3ccc(N)c(Cl)c3)CC2)nc1-c1ccc(OC)cc1`, for which the IC50 against Acetylcholinesterase [1] came out at 77.9 nM; against Cholinesterase [2], 178 nM.

For `CCOC(=O)c1c(C)nc(N2CCN(S(=O)(=O)c3ccc(NC(C)=O)c(Cl)c3)CC2)nc1-c1ccc(OC)cc1`, the IC50 against Acetylcholinesterase [1] is 87.6 nM; against Cholinesterase [2], > 200 nM.

With `CCOC(=O)c1c(C)nc(N2CCN(S(=O)(=O)c3ccc(N)c(F)c3)CC2)nc1-c1ccc(OC)c(OC)c1`, the concentration for half-maximal inhibition (IC50) was 66.1 nM on Acetylcholinesterase [1] and 177 nM against Cholinesterase [2].

Take `CCOC(=O)c1c(C)nc(N2CCN(S(=O)(=O)c3ccc(N)c(Cl)c3)CC2)nc1-c1ccc(OC)c(OC)c1`: the IC50 against Acetylcholinesterase [1] is 51.4 nM; at Cholinesterase [2], 153 nM. Moreover, the apparent permeability coefficient (Papp) at 16 h in data set [7] was determined as 23.7 ×10⁻⁶ cm/s.

Regarding `CCOC(=O)c1c(C)nc(N2CCN(S(=O)(=O)c3ccc(NC(C)=O)c(OC)c3)CC2)nc1-c1ccccc1`, the results for the IC50 on Acetylcholinesterase [1] and against Cholinesterase [2] were 79 nM and 184 nM, respectively.

`CCOC(=O)c1c(C)nc(N2CCN(S(=O)(=O)c3ccc(NC(C)=O)cc3)CC2)nc1-c1ccccc1`: the IC50 is 118 nM at Acetylcholinesterase [1] and > 200 nM against Cholinesterase [2].
